The source made the active and inactive calls. No cut-off for these calls is given here.
Columns and labels:
[1] = test system: T47D; assay: Induction of apoptosis in human T47D cells at 40 nM incubated for 48 hrs by annexin V FITC and propidium iodide staining based flow cytometry; type: functional, cell-based
Procedure, shortened: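 Annexin V-FITC/PI double staining with flow-cytometric readout. MDA-MB-231, T-47D, SiHa and HeLa cells were treated with graded concentrations for 48 h. MDA-MB-231 and T-47D were grown in DMEM and SiHa in 1640 medium, each with 10% FBS and 1% penicillin/streptomycin at 37°C under 5% CO2. Early- and late-stage apoptotic fractions were scored.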

[2] = test system: T47D; assay: Inhibition of colony formation in human T47D cells at 40 nM incubated for 5 days by crystal violet staining based light microscopy; type: functional, cell-based
Procedure, shortened: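 MDA-MB-231, T-47D, SiHa and HeLa cells seeded at 4×10^3/well and cultured with varying concentrations of drug or vehicle for 5 days. Fixed in 20% methanol, stained with 0.5% crystal violet, photographed under light microscopy. DMEM (T-47D) with 10% FBS, 37°C, 5% CO2.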

[3] = biological target: Serine/threonine-protein kinase PLK2 (Homo sapiens) (UniProt Q9NYY3); assay: Inhibition of recombinant human SNK (65 to 409 residues) at 1 uM using casein as substrate incubated for 40 mins in presence of [gamma-33P]-ATP by scintillation counting method relative to control
[4] = biological target: Wee1-like protein kinase (Homo sapiens) (UniProt P30291); assay: Inhibition of recombinant human WEE1 (214 to end residues) at 1 uM using LSNLYHQGKFLQTFCGSPLYRRR as substrate incubated for 40 mins in presence of [gamma-33P]-ATP by scintillation counting method relative to control
[5] = Toxicity in BALB/c mouse assessed as effect on blood parameter by measuring lymphocytes content at 40 mg/kg, po administered once two days for 4 times by hematology analyzer; conditions: in vivo
[6] = test system: Fibroblast growth factor receptor 2 (Homo sapiens), P21802 [N549H]; assay: Inhibition of recombinant human FGFR2 N549H mutant (456 to 770 residues) at 1 uM using GGEEEEYFELVKKKK as substrate incubated for 40 mins in presence of [gamma-33P]-ATP by scintillation counting method relative to control
[7] = biological target: [Pyruvate dehydrogenase (acetyl-transferring)] kinase isozyme 2, mitochondrial (Homo sapiens) (UniProt Q15119); assay: Inhibition of recombinant human PDHK2 at 1 uM incubated for 40 mins in presence of [gamma-33P]-ATP by scintillation counting method relative to control
Procedure, shortened: (§1)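 Tested at a single 1 uM in an outsourced commercial kinase-profiling panel, read as percent inhibition. Each value is the mean of two independent experiments.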

[8] = biological target: Inhibitor of nuclear factor kappa-B kinase subunit epsilon (Homo sapiens) (UniProt Q14164); assay: Inhibition of recombinant human full length IKKepsilon at 1 uM using casein as substrate incubated for 40 mins in presence of [gamma-33P]-ATP by scintillation counting method relative to control
[9] = biological target: Myosin light chain kinase, smooth muscle (Homo sapiens) (UniProt Q15746); assay: Inhibition of recombinant human MLCK (1425 to 1771 residues) at 1 uM using KKLNRTLSFAEPG as substrate incubated for 40 mins in presence of [gamma-33P]-ATP by scintillation counting method relative to control
[10] = biological target: Ephrin type-A receptor 8 (Homo sapiens) (UniProt P29322); assay: Inhibition of recombinant human EPhA8 (615 to 911 residues) at 1 uM using KTFCGTPEYLAPEVRREPRILSEEEQEMFRDFDYIADWC as substrate incubated for 40 mins in presence of [gamma-33P]-ATP by scintillation counting method relative to control
[11] = biological target: Serine/threonine-protein kinase ATR (Homo sapiens) (UniProt Q13535); assay: Inhibition of recombinant human full length ATR at 1 uM using GST-cMyc-p53 as substrate incubated for 40 mins in presence of [gamma-33P]-ATP by scintillation counting method relative to control; procedure, shortened: as §1
[12] = test system: Tyrosine-protein kinase BTK (Homo sapiens), Q06187 [R28H]; assay: Inhibition of recombinant full length human BTK R28H mutant at 1 uM using LSNLYHQGKFLQT as substrate incubated for 40 mins in presence of [gamma-33P]-ATP by scintillation counting method relative to control; procedure, shortened: as §1
[13] = test system: Mast/stem cell growth factor receptor Kit (Homo sapiens), P10721 [V654A]; assay: Inhibition of recombinant human c-KIT V654A mutant (544 to end residues) at 1 uM using GGMEDIYFEFMGG as substrate incubated for 40 mins in presence of [gamma-33P]-ATP by scintillation counting method relative to control; procedure, shortened: as §1
[14] = biological target: ALK tyrosine kinase receptor (Homo sapiens) (UniProt Q9UM73); assay: Inhibition of recombinant human ALK (1058 to end residues) at 1 uM using KKKSPGEYVNIEF as substrate incubated for 40 mins in presence of [gamma-33P]-ATP by scintillation counting method relative to control
Procedure, shortened: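 Kinase panel profiling at 1 μM performed by Eurofins KinaseProfiler; percent inhibition reported as mean of two independent experiments.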

[15] = biological target: Serine/threonine-protein kinase WNK1 (Homo sapiens) (UniProt Q9H4A3); assay: Inhibition of recombinant human WNK1 (1 to 491 residues) at 1 uM using myelin basic protein as substrate incubated for 40 mins in presence of [gamma-33P]-ATP by scintillation counting method relative to control; procedure, shortened: as §1
[16] = biological target: Death-associated protein kinase 1 (Homo sapiens) (UniProt P53355); assay: Inhibition of recombinant human DAPK1 (1 to 296 residues) at 1 uM using KKLNRTLSFAEPG as substrate incubated for 40 mins in presence of [gamma-33P]-ATP by scintillation counting method relative to control; procedure, shortened: as §1
[17] = test system: Epidermal growth factor receptor (Homo sapiens), P00533 [L861Q]; assay: Inhibition of recombinant human EGFR L861Q mutant (696 to end residues) at 1 uM using poly(Glu, Tyr) 4:1 as substrate incubated for 40 mins in presence of [gamma-33P]-ATP by scintillation counting method relative to control
[18] = Toxicity in NOD/SCID BALB/c mouse xenografted with human SiHa cells assessed as effect on blood parameter by measuring neutrophils content at 40 mg/kg, po administered once two days for 4 times by hematology analyzer; type: organism-based; conditions: in vivo
[19] = Clearance in Sprague-Dawley rat at 10 mg/kg, iv by HPLC-MS analysis; type: ADME, organism-based; conditions: in vivo
Procedure, shortened: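 Rats fitted with jugular vein catheters for serial blood sampling. Compound dissolved in saline with 5% (v/v) DMSO and given as a single 10 mg/kg dose iv or po after an overnight fast, n = 5 per group. Plasma isolated at once and measured by HPLC with tandem MS detection. Parameters derived by noncompartmental fitting.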

[20] = biological target: Serine/threonine-protein kinase D1 (Homo sapiens) (UniProt Q15139); assay: Inhibition of recombinant human full length PKCmu at 1 uM using KKLNRTLSVA as substrate incubated for 40 mins in presence of [gamma-33P]-ATP by scintillation counting method relative to control

Sequence of Serine/threonine-protein kinase ATR (Homo sapiens) (Q13535 whole entry, looked up): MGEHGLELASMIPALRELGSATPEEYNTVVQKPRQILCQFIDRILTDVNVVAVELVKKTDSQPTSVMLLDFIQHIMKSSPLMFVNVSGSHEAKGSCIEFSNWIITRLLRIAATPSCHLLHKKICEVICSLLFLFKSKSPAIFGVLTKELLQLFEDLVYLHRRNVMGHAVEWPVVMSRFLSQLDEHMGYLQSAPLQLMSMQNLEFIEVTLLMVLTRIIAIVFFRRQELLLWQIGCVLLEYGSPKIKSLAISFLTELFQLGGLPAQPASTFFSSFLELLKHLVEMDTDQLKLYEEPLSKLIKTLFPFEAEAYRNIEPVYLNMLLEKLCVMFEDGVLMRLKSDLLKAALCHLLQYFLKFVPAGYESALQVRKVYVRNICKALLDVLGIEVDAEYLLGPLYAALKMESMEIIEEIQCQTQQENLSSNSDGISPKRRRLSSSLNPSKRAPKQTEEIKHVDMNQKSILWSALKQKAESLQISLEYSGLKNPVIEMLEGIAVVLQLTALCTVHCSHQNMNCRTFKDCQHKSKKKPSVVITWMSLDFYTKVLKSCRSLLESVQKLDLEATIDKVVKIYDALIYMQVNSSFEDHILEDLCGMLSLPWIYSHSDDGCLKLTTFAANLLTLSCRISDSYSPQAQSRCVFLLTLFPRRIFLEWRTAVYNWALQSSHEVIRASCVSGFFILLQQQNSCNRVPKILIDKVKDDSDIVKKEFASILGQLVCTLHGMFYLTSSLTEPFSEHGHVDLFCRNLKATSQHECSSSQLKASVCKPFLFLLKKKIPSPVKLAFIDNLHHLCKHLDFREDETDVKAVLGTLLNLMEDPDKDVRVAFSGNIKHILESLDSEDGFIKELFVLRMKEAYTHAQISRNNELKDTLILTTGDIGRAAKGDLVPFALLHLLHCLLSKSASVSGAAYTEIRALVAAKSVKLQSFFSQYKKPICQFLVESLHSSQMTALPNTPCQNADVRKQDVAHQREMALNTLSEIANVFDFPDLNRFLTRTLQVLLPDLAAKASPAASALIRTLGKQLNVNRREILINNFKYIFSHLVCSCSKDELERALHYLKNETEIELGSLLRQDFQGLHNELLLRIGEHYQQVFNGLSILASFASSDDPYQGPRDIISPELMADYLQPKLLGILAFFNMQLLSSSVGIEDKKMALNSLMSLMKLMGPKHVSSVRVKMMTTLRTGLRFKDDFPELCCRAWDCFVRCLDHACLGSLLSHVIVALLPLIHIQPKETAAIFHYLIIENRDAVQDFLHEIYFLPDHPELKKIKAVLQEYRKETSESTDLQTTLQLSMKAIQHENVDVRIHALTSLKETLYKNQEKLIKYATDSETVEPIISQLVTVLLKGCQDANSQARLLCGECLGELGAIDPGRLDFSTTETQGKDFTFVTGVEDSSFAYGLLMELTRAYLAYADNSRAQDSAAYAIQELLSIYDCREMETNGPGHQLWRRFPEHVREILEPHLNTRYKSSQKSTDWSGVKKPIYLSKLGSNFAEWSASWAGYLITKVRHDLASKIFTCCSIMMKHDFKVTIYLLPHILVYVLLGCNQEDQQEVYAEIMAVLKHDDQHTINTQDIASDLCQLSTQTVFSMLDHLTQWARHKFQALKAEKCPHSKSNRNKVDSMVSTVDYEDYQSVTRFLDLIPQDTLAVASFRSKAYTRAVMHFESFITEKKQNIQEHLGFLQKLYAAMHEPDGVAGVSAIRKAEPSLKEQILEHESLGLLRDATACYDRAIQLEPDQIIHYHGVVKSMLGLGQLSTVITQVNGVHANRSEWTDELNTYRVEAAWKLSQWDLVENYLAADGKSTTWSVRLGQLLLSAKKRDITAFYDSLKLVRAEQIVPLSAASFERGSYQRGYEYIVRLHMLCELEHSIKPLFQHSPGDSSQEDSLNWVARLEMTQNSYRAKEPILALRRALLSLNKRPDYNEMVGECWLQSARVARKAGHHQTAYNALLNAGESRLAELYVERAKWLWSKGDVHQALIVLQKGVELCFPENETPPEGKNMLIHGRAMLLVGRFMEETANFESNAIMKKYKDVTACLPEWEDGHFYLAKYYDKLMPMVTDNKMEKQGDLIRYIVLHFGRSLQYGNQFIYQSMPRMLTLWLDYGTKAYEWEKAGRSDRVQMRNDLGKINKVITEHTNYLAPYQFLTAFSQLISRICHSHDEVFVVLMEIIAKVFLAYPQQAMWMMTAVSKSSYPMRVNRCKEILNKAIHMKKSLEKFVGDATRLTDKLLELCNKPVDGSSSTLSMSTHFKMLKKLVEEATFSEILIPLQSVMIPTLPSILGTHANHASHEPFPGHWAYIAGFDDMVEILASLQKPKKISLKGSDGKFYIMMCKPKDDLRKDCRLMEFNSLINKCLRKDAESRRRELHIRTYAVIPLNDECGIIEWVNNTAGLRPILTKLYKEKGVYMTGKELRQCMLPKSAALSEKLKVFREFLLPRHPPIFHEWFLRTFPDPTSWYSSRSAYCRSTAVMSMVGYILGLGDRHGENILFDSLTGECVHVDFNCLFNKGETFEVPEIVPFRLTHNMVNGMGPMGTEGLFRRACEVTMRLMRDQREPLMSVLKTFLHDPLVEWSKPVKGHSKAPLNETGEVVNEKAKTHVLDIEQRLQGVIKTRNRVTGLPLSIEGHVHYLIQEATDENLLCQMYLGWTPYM
Sequence of Myosin light chain kinase, smooth muscle (Homo sapiens) (Q15746 whole entry, the tested form may be a part): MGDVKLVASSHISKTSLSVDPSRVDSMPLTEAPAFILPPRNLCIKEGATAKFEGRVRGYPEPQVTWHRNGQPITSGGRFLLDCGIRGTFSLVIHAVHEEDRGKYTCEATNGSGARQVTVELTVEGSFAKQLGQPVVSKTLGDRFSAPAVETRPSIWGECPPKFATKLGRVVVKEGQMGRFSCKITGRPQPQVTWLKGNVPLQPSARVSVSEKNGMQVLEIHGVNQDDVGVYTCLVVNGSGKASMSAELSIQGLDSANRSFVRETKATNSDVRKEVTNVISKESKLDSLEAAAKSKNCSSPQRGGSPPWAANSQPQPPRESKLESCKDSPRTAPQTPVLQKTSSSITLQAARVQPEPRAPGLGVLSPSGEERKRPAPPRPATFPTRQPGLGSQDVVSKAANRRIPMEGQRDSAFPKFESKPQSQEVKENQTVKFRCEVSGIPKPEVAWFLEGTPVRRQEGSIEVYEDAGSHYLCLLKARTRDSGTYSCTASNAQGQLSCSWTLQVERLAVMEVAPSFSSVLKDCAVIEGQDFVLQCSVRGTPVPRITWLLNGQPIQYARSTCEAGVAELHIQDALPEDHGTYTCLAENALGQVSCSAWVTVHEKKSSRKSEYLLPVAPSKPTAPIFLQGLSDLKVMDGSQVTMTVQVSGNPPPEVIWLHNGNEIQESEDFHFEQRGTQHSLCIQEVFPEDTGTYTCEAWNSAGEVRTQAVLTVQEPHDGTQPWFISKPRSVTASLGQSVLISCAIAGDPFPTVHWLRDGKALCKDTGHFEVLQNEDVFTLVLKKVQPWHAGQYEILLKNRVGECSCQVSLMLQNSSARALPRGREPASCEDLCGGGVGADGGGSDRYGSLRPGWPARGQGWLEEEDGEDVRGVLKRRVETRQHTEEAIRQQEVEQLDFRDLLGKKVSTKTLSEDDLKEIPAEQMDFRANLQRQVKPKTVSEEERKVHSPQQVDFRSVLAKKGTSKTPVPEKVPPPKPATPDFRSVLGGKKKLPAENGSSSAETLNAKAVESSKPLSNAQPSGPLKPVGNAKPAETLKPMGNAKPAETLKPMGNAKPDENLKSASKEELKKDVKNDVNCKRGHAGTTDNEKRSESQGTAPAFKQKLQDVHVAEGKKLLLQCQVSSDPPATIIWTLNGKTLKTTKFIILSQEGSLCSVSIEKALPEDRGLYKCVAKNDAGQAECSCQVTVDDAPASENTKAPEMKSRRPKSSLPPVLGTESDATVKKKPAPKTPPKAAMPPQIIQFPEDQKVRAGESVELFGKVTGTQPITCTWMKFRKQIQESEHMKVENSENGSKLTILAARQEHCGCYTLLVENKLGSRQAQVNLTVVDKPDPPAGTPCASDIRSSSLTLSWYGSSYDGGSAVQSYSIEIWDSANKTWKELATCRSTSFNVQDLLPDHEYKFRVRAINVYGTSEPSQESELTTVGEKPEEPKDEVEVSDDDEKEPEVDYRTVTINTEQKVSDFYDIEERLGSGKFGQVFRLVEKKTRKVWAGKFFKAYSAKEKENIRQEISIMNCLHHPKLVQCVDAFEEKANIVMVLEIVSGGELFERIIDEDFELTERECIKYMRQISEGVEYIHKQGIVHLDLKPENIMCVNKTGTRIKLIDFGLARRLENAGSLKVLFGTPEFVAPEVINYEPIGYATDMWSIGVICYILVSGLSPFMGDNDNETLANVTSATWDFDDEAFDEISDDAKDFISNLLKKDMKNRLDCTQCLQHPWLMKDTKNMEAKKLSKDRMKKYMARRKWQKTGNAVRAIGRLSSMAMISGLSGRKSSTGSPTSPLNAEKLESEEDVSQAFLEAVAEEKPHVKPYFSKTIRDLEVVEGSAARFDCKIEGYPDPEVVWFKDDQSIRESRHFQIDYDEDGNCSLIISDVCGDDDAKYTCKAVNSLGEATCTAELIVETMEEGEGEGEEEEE

Structure (SMILES)	Activity [1]	inhibition [2]	inhibition [3]	inhibition [4]	Activity [5]	inhibition [6]	inhibition [7]	inhibition [8]	inhibition [9]	inhibition [10]	inhibition [11]	inhibition [12]	inhibition [13]	inhibition [14]	inhibition [15]	inhibition [16]	inhibition [17]	Activity [18]	clearance [19]	inhibition [20]
COc1cc2nccc(Oc3ccc(NC(=O)C4(C(=O)Nc5ccc(F)cc5)CC4)cc3)c2cc1OC [CABOZANTINIB]	Active	Active	–	–	–	–	–	–	–	–	–	–	–	–	–	–	–	–	–	–
Cc1ccc(NC(=O)C2(C(=O)Nc3ccc(Nc4ncc(F)c(-c5cc(F)c6nc(C)n(C(C)C)c6c5)n4)cc3)CC2)cc1	–	–	47%	5%	Non-Toxic	7%	0%	47%	21%	15%	0%	0%	45%	18%	0%	0%	34%	Non-Toxic	16.7 mL/min/kg	14%

Source: ChEMBL document CHEMBL4406821, “Novel dual inhibitors targeting CDK4 and VEGFR2 synergistically suppressed cancer progression and angiogenesis” (Eur J Med Chem, 2019)
